The subject of assay [1] is C2C12. Briefly: Inhibition of TGFbeta1-induced fibrosis in mouse C2C12 cells assessed as reduction in SMalpha22 protein expression level at 10 uM preincubated for 30 mins followed by TGFbeta1 addition and measured after 48 hrs by Western blot analysis. Type of assay: functional, cell-based. The method in brief:
(§1)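 C2C12 myoblasts were seeded to 80% confluence. Cells received 10 μM inhibitor and 5.0 ng/mL TGFβ1, with inhibitor exposure of 30 min or 2 h. α-SMA and SMα22 were detected by Western blot with specific antibodies. Bands were quantified by densitometry and normalized to β-actin. Results are fold change over untreated control, mean ± SD of three independent experiments. Two-way ANOVA with Bonferroni post hoc test.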

Assay [2] deals with C2C12. As to the kind of experiment: Inhibition of TGFbeta1-induced fibrosis in mouse C2C12 cells assessed as reduction in alphaSMA protein expression level at 10 uM preincubated for 30 mins followed by TGFbeta1 addition and measured after 48 hrs by Western blot analysis. The class given is functional, cell-based. The method in brief: as §1
Assay [3] deals with C2C12. Briefly: Inhibition of TGFbeta1-induced fibrosis in mouse C2C12 cells assessed as reduction in alphaSMA protein expression level at 10 uM preincubated for 120 mins followed by TGFbeta1 addition and measured after 48 hrs by DAPI and rhodamine phalloidin staining based laser scanning confocal microscopic method relative to control. Type of assay: functional. The method in brief:
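C2C12 cells were serum-starved for 24 h, preincubated 2 h with 10 μM inhibitor, then treated with 5.0 ng/mL TGFβ1 for 48 h. Confocal immunofluorescence used an anti-αSMA primary antibody with a fluorescein-conjugated anti-mouse secondary antibody. αSMA localization was assessed relative to F-actin microfilaments.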

Assay [4] concerns C2C12. As to the kind of experiment: Inhibition of TGFbeta1-induced fibrosis in mouse C2C12 cells assessed as reduction in caveolin3 protein expression level preincubated for 2 hrs followed by TGFbeta1 addition and measured after 48 hrs by Western blot analysis relative to control. Type of assay: functional.
Assay [5] deals with C2C12. As to the kind of experiment: Inhibition of TGFbeta1-induced fibrosis in mouse C2C12 cells assessed as reduction in alphaSMA protein expression level at 10 uM preincubated for 30 mins followed by TGFbeta1 addition and measured after 48 hrs by Western blot analysis relative to control. Type of assay: functional. An outline of the steps:
as §1

Assay [6] concerns C2C12. Briefly: Inhibition of TGFbeta1-induced fibrosis in mouse C2C12 cells assessed as reduction in SMalpha22 protein expression level at 10 uM preincubated for 2 hrs followed by TGFbeta1 addition and measured after 48 hrs by Western blot analysis. The class given is functional, cell-based. The method in brief: as §1
The subject of assay [7] is C2C12. Briefly: Inhibition of TGFbeta1-induced fibrosis in mouse C2C12 cells preincubated for 2 hrs followed by TGFbeta1 addition and measured after 48 hrs by Western blot analysis relative to control.

The source made the active and inactive calls. The calls are words filed in the database; no cut-off is given here.

On to `Cc1cc(CS(=O)(=O)c2ccccc2)cc(OCc2ccc(CN3CCC[C@@H]3CO)cc2)c1`, for which the inhibition result in the assay with C2C12 [1] and in the assay on C2C12 [2] was “Active” each time. The inhibition at 10 µM with C2C12 [3] was determined as 100%.

`CC(=O)N[C@H]1[C@H](OCc2ccc(COc3cc(C)cc(CS(=O)(=O)c4ccccc4)c3)cc2)O[C@H](CO)[C@@H](O)[C@@H]1O`: the inhibition result in the assay with C2C12 [2] is “Active”.

Regarding `CC(=O)OC[C@H]1O[C@@H](OCc2ccc(COc3cc(C)cc(CS(=O)(=O)c4ccccc4)c3)cc2)[C@H](OC(C)=O)[C@@H](OC(C)=O)[C@@H]1OC(C)=O`, the “inhibition (INH)” value with C2C12 [4] is on record as 100%. For the same molecule, the inhibition at 10 µM in the assay with C2C12 [5] and in the assay with C2C12 [3] was 100% each time. For the same molecule, the inhibition entry with C2C12 [1], with C2C12 [2] and in the assay with C2C12 [6] was “Active” each time.

On to `Cc1cc(CS(=O)(=O)c2ccccc2)cc(OCc2ccc(CO[C@@H]3O[C@H](CO)[C@@H](O)[C@H](O)[C@H]3O)cc2)c1`, for which the “inhibition (INH)” value with C2C12 [7] is listed as 100%. For the same molecule, the inhibition result with C2C12 [1] and with C2C12 [2] was “Active” each time. Also, in the assay on C2C12 [3], the inhibition at 10 µM worked out at 100%.

Consider `Cc1cc(CS(=O)(=O)c2ccccc2)cc(OCc2ccc(CO[C@@H]3O[C@H](CO)[C@H](O)[C@H](O)[C@H]3O)cc2)c1`, for which the inhibition entry with C2C12 [1] and in the assay on C2C12 [2] was “inactive” throughout.

The values above are taken from ChEMBL document CHEMBL4613310, “Glycans Meet Sphingolipids: Structure-Based Design of Glycan Containing Analogues of a Sphingosine Kinase Inhibitor” (2020).
